Assay results from ChEMBL document CHEMBL3045934, “Acaricidal activity of constituents identified in Foeniculum vulgare fruit oil against Dermatophagoides spp. (Acari: Pyroglyphidae)” (J Agric Food Chem, 2004).

Experiments:
[1] = tested on: Dermatophagoides pteronyssinus; test: Ratio of benzyl benzoate LD50 to compound LD50 for 7 to 10 day-old Dermatophagoides pteronyssinus adult after 24 hr by microscopy; assay type: functional
[2] = tested on: Dermatophagoides pteronyssinus; test: Acaricidal activity against 7 to 10 day-old Dermatophagoides pteronyssinus adult after 24 hr by microscopy; assay type: functional
Outline: (§1)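 Mites exposed by direct contact in a lidded container, held at 25 ± 1 °C, 75% relative humidity, in darkness. Mortality scored 24 h after treatment under a binocular microscope (20×). Untreated controls run alongside. Three replicates per treatment. LD50 derived by probit analysis.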

[3] = tested on: Dermatophagoides farinae; test: Acaricidal activity against 7 to 10 day-old Dermatophagoides farinae adult after 24 hr by microscopy; assay type: functional; outline: as §1
[4] = tested on: Dermatophagoides farinae; test: Ratio of benzyl benzoate LD50 to compound LD50 for 7 to 10 day-old Dermatophagoides farinae adult after 24 hr by microscopy; assay type: functional
[5] = Acute toxicity in po dosed Rattus norvegicus (rat); assay type: organism-based; conditions: in vivo

`COc1ccc(C=O)cc1` gave a Ratio [1] of 6.7, an LD50 [2] of 10.1 mg/m2 and an LD50 [3] of 11.3 mg/m2. It also gave a Ratio [4] of 7.9.
Work on `CC1(C)C(=O)[C@@]2(C)CCC1C2` [(+)-FENCHONE] yielded a Ratio [1] of 1.6, an LD50 [2] of 43.2 mg/m2 and an LD50 [3] of 38.9 mg/m2. For the same molecule, the Ratio [4] was 2.3.
For `CC1(C)C(=O)[C@]2(C)CCC1C2` [(-)-FENCHONE], the Ratio [1] was 1.4, the LD50 [2] was 48.7 mg/m2 and the LD50 [3] was 41.8 mg/m2. It also gave a Ratio [4] of 2.1.
`O=C(OCc1ccccc1)c1ccccc1` [BENZYL BENZOATE] gave an LD50 [2] of 67.5 mg/m2 and an LD50 [3] of 89.2 mg/m2.
`C=CCc1ccc(OC)cc1` [ESTRAGOLE] gave a Ratio [1] of 0.2, an LD50 [2] of 389.9 mg/m2 and an LD50 [3] of 413.3 mg/m2. For the same molecule, the Ratio [4] was 0.2.
In the case of `CC12CCC(C1)C(C)(C)C2=O` (centres undefined) [FENCHONE], the LD50 [5] is reported as 6160 mg/kg.
